Experiment [1] is described as follows: In vitro inhibition of bone resorption by isolated Human osteoclastoma cells (ELISA). The format is functional. In a few lines:
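Collagenase-dispersed osteoclastoma cells, negatively selected with HLA-I Dynabeads, were settled on bone slices at 4000 cells/well. Compound was added at several concentrations, with 8 slices per concentration. After 48 h in D-MEM, type I collagen fragments released into the supernatant were quantified by ELISA.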

Experiment [2] can be described thus: In vitro inhibition of bone resorption by isolated Human osteoclastoma cells by the number of excavations (pits/bone slice). The format is functional. In short, it runs like this: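 Human giant-cell-tumour osteoclasts were HLA-I bead-depleted and seeded on bone slices (4000 cells/well), 8 slices per concentration, then cultured 48 h in D-MEM. Slices were glutaraldehyde-fixed and TRAP-stained, and cells were bleached off. Slices were gold-coated and resorption pits counted by light microscopy, expressed as pits/bone slice.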

Experiment [3] addresses T1, V-type proton ATPase 116 kDa subunit a 1 (Gallus gallus, UniProt Q9I8D0). Description: Compound was tested for inhibition of V-ATPase from Chicken adrenal glands(cAG). The format is tissue-based, Adrenal gland. In short, it runs like this: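 Bafilomycin-sensitive ATPase in purified microsomal membranes from whole chicken adrenal glands (two-step 35%/50% sucrose gradient), 20–40 μg protein/mL. Medium: 0.2 M sucrose, 50 mM KCl, 10 mM Hepes-Tris pH 7.4, 1 mM CDTA, 1 mM ATP, 0.1 mM molybdate, 5 μM valinomycin, 5 μM nigericin. Started with 5 mM MgSO4, 30 min at 37 °C, phosphate read by malachite green.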

In experiment [4] the target is T1, V-type proton ATPase 116 kDa subunit a 1. Description: (§1) Compound was tested for inhibition of V-ATPase from Chicken osteoclasts (cOc). In a few lines:
(§2)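 Bafilomycin-sensitive ATPase activity in sucrose-gradient-purified membrane vesicles from medullary bone of calcium-starved egg-laying hens, 20–40 μg protein/mL. Medium: 0.2 M sucrose, 50 mM KCl, 10 mM Hepes-Tris pH 8, 1 mM CDTA, 1 mM ATP, 0.1 mM molybdate, 5 μM valinomycin, 5 μM nigericin. Started with 5 mM MgSO4; 30 min, 37 °C; phosphate release by malachite green.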

Experiment [5] concerns the target V-type proton ATPase subunit B, kidney isoform (Homo sapiens, UniProt P15313). Description: Compound was tested for inhibition of V-ATPase from human kidney cortex(hK). In short, it runs like this:
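Brush border membranes from frozen human kidney cortex, about 70 μg protein/mL. Bafilomycin-sensitive ATPase in 0.2 M sucrose, 50 mM KCl, 10 mM Hepes-Tris pH 7.4, 1 mM CDTA, 1 mM ATP, 0.1 mM molybdate, 5 μM valinomycin, 5 μM nigericin. Started with 5 mM MgSO4, 30 min at 37 °C, Pi measured colorimetrically (malachite green).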

The target in experiment [6] is T1, V-type proton ATPase 116 kDa subunit a 1. The experiment is described as §1. The format is functional. In a few lines: as §2

Sequence of V-type proton ATPase subunit B, kidney isoform (P15313 whole entry, canonical isoform): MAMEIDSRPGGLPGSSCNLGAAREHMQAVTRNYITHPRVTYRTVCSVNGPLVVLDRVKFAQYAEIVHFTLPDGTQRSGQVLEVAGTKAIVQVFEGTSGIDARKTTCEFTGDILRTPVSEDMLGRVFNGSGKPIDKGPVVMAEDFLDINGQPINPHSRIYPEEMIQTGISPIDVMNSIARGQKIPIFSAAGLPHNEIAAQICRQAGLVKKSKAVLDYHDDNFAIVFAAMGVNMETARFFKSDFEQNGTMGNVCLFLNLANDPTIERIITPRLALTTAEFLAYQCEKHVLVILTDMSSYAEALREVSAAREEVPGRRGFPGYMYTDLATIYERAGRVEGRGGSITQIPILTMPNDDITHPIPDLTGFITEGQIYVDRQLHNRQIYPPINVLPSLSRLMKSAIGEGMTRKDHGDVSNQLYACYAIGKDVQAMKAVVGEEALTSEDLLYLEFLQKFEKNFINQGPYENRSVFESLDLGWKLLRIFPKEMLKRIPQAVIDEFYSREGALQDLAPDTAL
T1 sequence (Q9I8D0 whole entry): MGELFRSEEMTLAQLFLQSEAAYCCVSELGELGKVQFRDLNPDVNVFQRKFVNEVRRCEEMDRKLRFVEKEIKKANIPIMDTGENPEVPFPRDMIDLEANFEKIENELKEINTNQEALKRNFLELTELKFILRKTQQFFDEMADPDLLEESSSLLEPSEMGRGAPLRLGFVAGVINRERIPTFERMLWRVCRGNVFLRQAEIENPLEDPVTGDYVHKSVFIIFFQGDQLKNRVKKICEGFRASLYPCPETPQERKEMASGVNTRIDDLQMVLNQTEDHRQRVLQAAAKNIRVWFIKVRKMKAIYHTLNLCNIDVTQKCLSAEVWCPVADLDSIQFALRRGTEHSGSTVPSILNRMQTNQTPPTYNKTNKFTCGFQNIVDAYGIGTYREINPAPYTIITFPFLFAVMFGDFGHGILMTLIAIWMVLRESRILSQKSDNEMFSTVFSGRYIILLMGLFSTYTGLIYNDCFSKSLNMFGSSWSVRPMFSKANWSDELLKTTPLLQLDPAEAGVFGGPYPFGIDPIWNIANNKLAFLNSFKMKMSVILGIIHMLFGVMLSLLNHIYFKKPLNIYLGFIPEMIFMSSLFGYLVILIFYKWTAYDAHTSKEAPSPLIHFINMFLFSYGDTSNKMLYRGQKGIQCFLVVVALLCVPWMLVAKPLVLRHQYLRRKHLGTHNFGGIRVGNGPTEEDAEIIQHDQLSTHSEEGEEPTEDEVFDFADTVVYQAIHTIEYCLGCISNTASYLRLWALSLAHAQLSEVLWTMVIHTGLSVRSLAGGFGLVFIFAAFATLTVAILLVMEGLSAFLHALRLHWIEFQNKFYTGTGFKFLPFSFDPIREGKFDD

Take `CO/C(=C\C=C\c1cc2cc(Cl)c(Cl)cc2[nH]1)C(=O)NC1CC(C)(C)NC(C)(C)C1`: the IC50 worked out at 0.03 µM in experiment [1]; 0.04 µM in experiment [2]; 0.82 µM in experiment [3]; 0.08 µM in experiment [4]; 0.44 µM in experiment [5].

`CCN(CC)CCCNC(=O)/C(=C/C=C/c1cc2cc(Cl)c(Cl)cc2[nH]1)OC`: the IC50 in experiment [1] is 0.14 µM; in experiment [2] it was 0.18 µM; in experiment [3] it was 2.8 µM; in experiment [4], 0.18 µM; in experiment [5] it was 3 µM.

Consider `CO/C(=C\C=C\c1cc2cc(Cl)c(Cl)cc2[nH]1)C(=O)NCCCN1CCN(c2ncccn2)CC1`, for which the concentration for half-maximal inhibition (IC50) in experiment [1] stood at 0.01 µM; in experiment [2] it was 0.03 µM; in experiment [3] it was 0.93 µM; in experiment [4], 0.06 µM; in experiment [5], 0.37 µM.

As to `COC(=O)/C(=C\C=C\c1cc2ccccc2[nH]1)OC`, the IC50 in experiment [6] and in experiment [4] was 30 µM in each case.

Regarding `CO/C(=C\C=C\c1cc2cc(Cl)c(Cl)cc2[nH]1)C(=O)NC1C[C@H]2CC[C@@H](C1)N2C` (some centres not stated), the IC50 came out at 0.03 µM in experiment [1]; 0.03 µM in experiment [2]; 2.5 µM in experiment [3]; 0.1 µM in experiment [4]; 1.32 µM in experiment [5].
